This is an account of results in ChEMBL document CHEMBL1926645, “Synthesis and biological evaluation of (4H-1,2,4-triazol-4-yl)isoquinoline derivatives as selective glycine transporter 1 inhibitors” (Bioorg Med Chem, 2012).

For one data set, the species on record is Rattus norvegicus. The data set can be described thus: Selectivity ratio of IC50 for rat GlyT2 to IC50 for rat GlyT1.
A short description of data set [1]: Aqueous solubility of the compound at pH 1.2. It counts as physicochemical. In a few lines: (§1)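 Compound suspension held at 25 °C for 20 h; precipitate removed by filtration and dissolved concentration in filtrate measured by HPLC.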
In data set [2] the target is T1, Sodium- and chloride-dependent glycine transporter 1 (Rattus norvegicus, UniProt P28572).
T1 sequence (P28572 whole entry): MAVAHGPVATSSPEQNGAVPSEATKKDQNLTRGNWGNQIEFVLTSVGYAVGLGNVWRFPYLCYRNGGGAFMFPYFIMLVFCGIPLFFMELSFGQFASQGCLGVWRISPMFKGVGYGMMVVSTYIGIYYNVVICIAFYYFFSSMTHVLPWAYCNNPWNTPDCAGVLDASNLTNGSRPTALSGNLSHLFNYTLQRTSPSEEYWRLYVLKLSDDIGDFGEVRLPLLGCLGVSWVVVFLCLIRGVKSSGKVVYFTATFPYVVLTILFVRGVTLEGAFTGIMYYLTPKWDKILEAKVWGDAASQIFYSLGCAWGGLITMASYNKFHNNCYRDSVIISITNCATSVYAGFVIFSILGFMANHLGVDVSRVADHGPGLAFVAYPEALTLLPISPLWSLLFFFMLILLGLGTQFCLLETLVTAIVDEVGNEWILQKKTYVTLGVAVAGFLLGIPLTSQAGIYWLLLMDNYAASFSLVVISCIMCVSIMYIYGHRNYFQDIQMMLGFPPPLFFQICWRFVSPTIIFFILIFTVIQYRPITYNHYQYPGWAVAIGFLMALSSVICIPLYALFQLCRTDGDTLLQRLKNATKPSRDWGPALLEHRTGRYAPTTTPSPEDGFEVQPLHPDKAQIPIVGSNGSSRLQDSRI
Briefly: Displacement of [3H]glycine from rat GlyT1 expressed in rat C6 cells after 30 mins by scintillation counting. It counts as cell-based. In a few lines:
(§2)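 Rat GlyT1-expressing C6 cells grown in D-MEM/10% FCS, 37 °C, 5% CO2, plated 2 days ahead. Cells washed, then preincubated 30 min with compound in HEPES buffer pH 7.4 (NaCl, KCl, MgCl2, CaCl2, glucose, L-alanine). Uptake started with [3H]glycine, 10 min at 37 °C. Nonspecific uptake defined with 3 mmol/L sarcosine. Cells washed with ice-cold PBS, lysed in 0.1 mol/L NaOH, scintillation counted; mean ± SEM of three independent experiments.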
(In a radioligand displacement assay an active substance lowers the binding of a labelled ligand.)

Data set [3] can be described thus: Aqueous solubility of the compound at pH 6.8. Format: physicochemical. In a few lines: as §1
Data set [4] has as its target T2, Sodium- and chloride-dependent glycine transporter 2 (Rattus norvegicus, UniProt P58295).
T2 sequence (P58295 whole entry): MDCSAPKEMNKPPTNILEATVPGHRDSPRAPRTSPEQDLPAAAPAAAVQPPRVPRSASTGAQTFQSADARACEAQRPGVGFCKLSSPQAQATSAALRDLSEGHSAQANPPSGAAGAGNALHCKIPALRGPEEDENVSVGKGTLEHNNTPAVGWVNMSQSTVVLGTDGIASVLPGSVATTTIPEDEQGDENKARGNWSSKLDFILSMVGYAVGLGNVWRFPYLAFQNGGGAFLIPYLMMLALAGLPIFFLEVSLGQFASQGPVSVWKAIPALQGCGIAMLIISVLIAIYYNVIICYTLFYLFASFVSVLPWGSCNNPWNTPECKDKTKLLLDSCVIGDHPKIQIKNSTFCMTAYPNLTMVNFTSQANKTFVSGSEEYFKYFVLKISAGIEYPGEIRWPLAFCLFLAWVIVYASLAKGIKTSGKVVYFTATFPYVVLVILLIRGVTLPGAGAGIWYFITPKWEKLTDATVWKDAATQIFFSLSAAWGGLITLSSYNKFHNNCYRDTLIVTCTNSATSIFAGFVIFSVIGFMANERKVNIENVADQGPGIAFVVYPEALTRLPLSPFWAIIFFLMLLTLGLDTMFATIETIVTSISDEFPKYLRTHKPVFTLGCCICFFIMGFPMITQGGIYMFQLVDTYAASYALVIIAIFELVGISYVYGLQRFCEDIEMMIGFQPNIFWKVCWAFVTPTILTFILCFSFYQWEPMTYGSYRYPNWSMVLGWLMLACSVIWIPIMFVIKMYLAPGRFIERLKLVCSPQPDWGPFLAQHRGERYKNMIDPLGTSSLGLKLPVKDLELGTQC
Briefly: Displacement of [3H]glycine from Wistar rat brain GlyT2 after 10 mins by scintillation counting. In a few lines: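 Primary brainstem cells from Wistar rat fetuses (E17) were papain-dispersed, plated on poly-L-lysine, and cultured 14–21 days. The assay buffer, pH 7.4, contained 3 mmol/L sarcosine; wells were preincubated 10 min at 37 °C. Compound was added with ~0.3 µM [3H]glycine for 10 min at 37 °C, followed by four ice-cold washes, NaOH lysis and scintillation counting. Specific uptake was defined with 3 mmol/L glycine; mean ± SEM of three independent experiments.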

In data set [5] the target is T3, Sodium- and chloride-dependent glycine transporter 1 (Rattus norvegicus) (UniProt P28572).
T3 sequence (whole entry): T1 sequence (P28572 whole entry)
Briefly: Displacement of [3H]glycine from rat GlyT1 expressed in rat C6 cells at 10 uM after 30 mins by scintillation counting. It counts as cell-based. In a few lines:
as §2

A further data set concerns Mus musculus. Briefly: Antipsychotic activity in ICR mouse assessed as inhibition of (+)-HA966-induced hyperlocomotion at 10 mg/kg, ip administered 20 mins prior (+)-HA966] challenge measured every 90 mins. Format: functional. The following applies: route intraperitoneal. In a few lines:
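Mice, 16 per group, pretreated with reserpine 10 mg/kg ip 19 h and α-methyl-para-tyrosine methyl ester 250 mg/kg ip 30 min before bilateral intracerebroventricular (+)-HA966 80 µg/mouse; ACSF+vehicle controls. Locomotor activity integrated over 90 min immediately after (+)-HA966. Percent inhibition = 100 × [(HA966+vehicle − ACSF+vehicle) − (HA966+compound − ACSF+vehicle)] / (HA966+vehicle − ACSF+vehicle).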

The structures appear in SMILES notation. In brackets after ≈: the same amount, converted by molar mass. Bounds are passed on as bounds.

In the case of `CCc1nnc(-c2ccc(-c3ccccc3)cc2)n1-c1cccc2ncccc12`, the Ratio IC50 in the data set filed under Rattus norvegicus came to 3.3. Moreover, the results for the solubility in data set [1] and in data set [3] were over 100 µM and 9 µM (≈ 3.39 µg/mL), respectively. Also, the figures for the IC50 in data set [2] and in data set [4] were 0.82 µM and 2.7 µM, respectively.

In the case of `CCc1nnc(-c2ccc(-c3ccccc3)cc2)n1-c1ccnc2ccccc12`, the IC50 in data set [2] is 1.7 µM.

With `CCc1nnc(-c2ccc(-c3ccccc3)cc2)n1-c1cccc2c1CCNC2`, the inhibition in data set [5] amounted to 25%. This compound returned an IC50 in data set [2] of over 10 µM.

In the case of `CCc1nnc(-c2ccc(-c3ccccc3)cc2)n1-c1cccc2cc[nH]c12`, the IC50 in data set [2] was determined as 22 µM.

Compound `CCc1nnc(-c2ccc(-c3ccccc3)cc2)n1-c1cccc2c[n+]([O-])ccc12` showed an inhibition in data set [5] of 28%. Besides, in data set [2], the IC50 was over 10 µM.

`CCc1nnc(-c2ccc(-c3ccccc3)cc2)n1-c1cccc2[nH]ncc12` showed an IC50 in data set [2] of 2.8 µM.

Turning to `CCc1nnc(-c2ccc(-c3ccccc3)cc2)n1Cc1ccncc1`, the inhibition in data set [5] came out at 15%. Also, the IC50 in data set [2] was over 10 µM.

For `CC(C)c1nnc(-c2ccc(-c3ccccc3)cc2)n1-c1ccccc1F`, in the data set with Mus musculus, the inhibition in vivo at 10 mg/kg stood at 70%. For the same compound, the solubility in data set [1] is 5 µM (≈ 1.79 µg/mL); in data set [3], under 1 µM.

Consider `CCc1nnc(-c2ccc(-c3ccccc3)cc2)n1-c1cccc2cn[nH]c12`, for which the IC50 in data set [2] came out at 5.6 µM.

`CCc1nnc(-c2ccc(-c3ccccc3)cc2)n1-c1cncc2ccccc12`: the 50% inhibitory concentration (IC50) in data set [2] came out at 3.7 µM.

Compound `CCc1nnc(-c2ccc(-c3ccccc3)cc2)n1-c1cccc2nc[nH]c12` returned an IC50 in data set [2] of 7.5 µM.

With `CCc1nnc(-c2ccc(-c3ccccc3)cc2)n1-c1cccc2c(=O)[nH]ccc12`, the inhibition in data set [5] was 16%. In data set [2], this compound had an IC50 of over 10 µM.

The compound `CCc1nnc(-c2ccc(-c3ccccc3)cc2)n1C(C)c1ccncc1` (stereo unspecified) displayed an inhibition in data set [5] of 36%. In data set [2], this compound came in with an IC50 of over 10 µM.

`CCc1nnc(-c2ccc(-c3ccccc3)cc2)n1-c1cccc2ccn(C)c12`: in data set [2], the IC50 is 3 µM.

For `CCc1nnc(-c2ccc(-c3ccccc3)cc2)n1-c1cccc2cnccc12`, the solubility was over 100 µM in data set [1] and 5 µM (≈ 1.88 µg/mL) in data set [3].

In data set [2], `CCc1nnc(-c2ccc(-c3ccccc3)cc2)n1-c1nccc2ccccc12` returned an IC50 of 1.4 µM. That is a single-digit micromolar value.

As to `CCc1nnc(-c2ccc(-c3ccccc3)cc2)n1-c1cccc2cccnc12`, the Ratio IC50 in the data set filed under Rattus norvegicus turned out to be 1.3. In addition, the solubility in data set [1] was over 100 µM; in data set [3], 23 µM (≈ 8.66 µg/mL). The IC50 came to 0.3 µM in data set [2] and 0.38 µM in data set [4].

For the compound `CCc1nnc(-c2ccc(-c3ccccc3)cc2)n1-c1cccc2ccncc12`, the Ratio IC50 in the data set listed under Rattus norvegicus came to 5.3. Also, the solubility is over 100 µM in data set [1] and 11 µM (≈ 4.14 µg/mL) in data set [3]. The IC50 amounted to 0.8 µM in data set [2] and 4.2 µM in data set [4].

As to `CCc1nnc(-c2ccc(-c3ccccc3)cc2)n1-c1ccccc1F`, in the data set listed under Rattus norvegicus, the Ratio IC50 was found to be 1. In addition, the values for the solubility in data set [1] and in data set [3] were 96 µM (≈ 33 µg/mL) and under 1 µM, respectively.

Usually solubility stands for the concentration that dissolves in the medium under given conditions. Lower therefore signals little dissolved substance. In general, IC50 refers to the midpoint of a concentration-inhibition curve. As a reminder, the inhibition is how much of the control response was suppressed. Higher therefore signals a response far below the control. The inhibition in vivo is the change of the read-out against control, counted positive when it falls.
